# Only some compounds are listed: those with a hit (about 1.9% of all), similar ones and a draw of the others.
# bovine MsrA act – bovine methionine sulfoxide reductase A activation | AID 602163 | purified bovine MsrA, absorbance read-out | 360,000 tested, 0.3% active | activation, % at 10.6 µM; in the data active = activation above about 7.5%;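 note: 0% = vehicle and 100% = reference activator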
# Vif inh – HIV Vif inhibition | HEK293T cells, Vif self-association by quenched fluorescence, imaging, 24 h | inhibition, % at 7.49 µM | 340,000 tested, 0.35% active | AID 602346; in the data active = inhibition above about 50%, passing the limit was not always enough; inconclusive = no clear call, values can overlap the other calls; inactive = below about 31%
# aDG glyco act – increases alpha dystroglycan glycosylation; Pro5-aDG cells, alpha-DG glycosylation AlphaScreen (IIH6); 0% Pro5, 100% B10-LARGE cell signal; activation, % at 10 µM; 360,000 tested, 0.22% active; AID 624168;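 active = activation of at least 8% versus controls, or a plate z-score of at least 8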;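 note: Pro5 are CHO cells carrying HIG-tagged alpha-DG that lacks glycosylation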
# UCH37 inh – inhibitors of human deubiquitinating enzyme UCH37. AID 588478. 330,000 tested, 0.33% active. inhibition, % (test concentration not listed). Q9Y5K5. purified proteasome/UCH37, Ub-AMC cleavage fluorescence;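 active = mean inhibition over replicate wells above about 20%, limit read from the data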;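 note: 0% = compound-free wells with enzyme and 100% = wells lacking proteasome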
# Target sequence (Q9Y5K5 whole entry, looked up): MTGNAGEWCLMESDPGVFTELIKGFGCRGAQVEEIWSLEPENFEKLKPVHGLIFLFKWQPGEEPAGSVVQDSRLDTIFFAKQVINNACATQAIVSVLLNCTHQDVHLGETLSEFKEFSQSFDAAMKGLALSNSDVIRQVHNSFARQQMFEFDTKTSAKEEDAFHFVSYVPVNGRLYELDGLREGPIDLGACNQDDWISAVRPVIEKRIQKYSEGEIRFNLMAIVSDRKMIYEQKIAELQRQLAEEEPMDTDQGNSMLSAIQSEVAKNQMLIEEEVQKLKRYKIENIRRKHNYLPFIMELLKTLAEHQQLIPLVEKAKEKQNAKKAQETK
#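 Reagent: Ub-AMC substrate; assay system: Proteasome-associated human UCH37 deubiquitinase; controls: no-proteasome and no-compound wells; read-out: % inhibition of Ub-AMC cleavage fluorescence; timing: 30 min preincubation with enzyme, 25 min cleavage at room temperature; signal: AMC fluorescence from Ub-AMC cleavage, excitation 355 nm, emission 460 nm; buffer or medium: Tris-HCl pH 7.4 plus ovalbumin, ATP-MgCl2, DTT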
# Glyco luc inh – blocks N-linked glycosylation in D54 reporter cells. D54 ERlucT glycosylation luciferase reporter, 24 h; percent of 100 nM tunicamycin response. reporter increase, % at 12.5 µM. 360,000 tested, 0.23% active. AID 588692;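 active = mean luciferase reporter signal, scaled so untreated is 0 and the glycosylation-blocking control 100, at or above a set limit in every replicate; inconclusive = mean reaches the limit but not every replicate does; inactive = mean below the limit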;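 note: luciferase carries N-glycosylation sites so blocking glycosylation raises the light; 0% = median of neutral control wells and 100% = median of 100 nM tunicamycin wells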
# MsrA inhibitor – inhibitors of bovine MsrA. purified bovine MsrA, absorbance read-out. inhibition, % at 15.5 µM. 360,000 tested, 0.75% active. AID 651718; in the data active = inhibition above about 4.5%;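 note: 0% = vehicle wells with enzyme and 100% = reference inhibitor wells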
# The depositor's hits bear a star; i = inactive; ? = inconclusive; / = not tested or not shown.
SMILES,bovine MsrA act,Vif inh,aDG glyco act,UCH37 inh,Glyco luc inh,MsrA inhibitor
CCOC(=O)NC(=O)/C(N=Nc1cccc(C(F)(F)F)c1)=C(\C)O,-15.7,-9.5,-0.1,0.3,1.2,0.9
CCc1noc(C)c1C(=O)NNC(=O)c1ccc(N(CC)CC)cc1,-12.1,59.5*,-0.1,3.2,-3.0,1.8
COc1ccc(CCNC(=O)[C@@H](NC(N)=O)C(C)C)cc1,-3.0,50.6*,-0.4,-0.7,-0.5,0.8
Cc1ccc(C=NNC(=O)C2CC(=O)N(c3ccccc3)C2)o1 (stereo unspecified),/,/,/,7.9,/,/
Cc1cccc2c(N)c3c(nc12)CCCC3 (tested in a mixture with another compound),-4.4,-0.3,0.4,-2.2,10.5,0.6
Cc1cccc(C=NN2CCN(c3ccccc3)CC2)c1,/,/,/,2.4,/,/
CC1CCN(Cc2c(C(=O)N/N=C/c3cc(Br)ccc3O)nnn2-c2nonc2N)CC1,-1.9,52.5*,0.8,/,-6.2,0.0
O=C(/C=C/Sc1ccccc1)c1ccccc1,-12.3,5.7,-0.2,4.7,33.3*,0.6
CC1=C(c2ccc(C)cc2)[N+](=O)C(C)(C)N1[O-],-1.5,0.9,-0.2,0.9,1.5,0.8
O=C(NCCCn1ccnc1)C(=O)NCC(c1cccnc1)N1CCN(c2ccccc2)CC1 (stereo unspecified),-7.1,53.7*,-0.2,3.1,1.4,-0.8
O=C(NCCCN1CCOCC1)c1cc(-c2cccs2)on1,-9.4,-1.1,-0.4,2.0,45.7*,-1.0
CC(=O)C(C[N+]1(C)CCCCC1)=NO,/,/,/,3.3,/,/
Oc1ccc(C[C@H]2CN([C@@H](Cc3ccccc3)CN3CCC[C@@H]3CN3C(=S)NC[C@@H]3Cc3ccccc3)C(=S)N2CC2CCCCC2)cc1,-1.9,23.2,-0.2,/,-11.3,-0.1
COc1cccc(Cn2cc(C=NNC(=O)c3cc(O)cc(O)c3)c3ccccc32)c1,/,/,/,-28.0,/,/
C=CCn1cccc(C(=O)Nc2ccc(OC)cc2)c1=O,-3.8,0.3,-0.2,8.3,-0.4,1.2
C=C1C(=O)O[C@H]2C[C@]3(C)C([C@@H](OC(=O)/C(C)=C/C)[C@H]12)[C@](C)(O)CC[C@H]3O (stereo partly specified),-3.1,11.4,0.0,4.5,-10.0,1.0
COc1ccccc1N1CCN(N=Cc2ccccc2)CC1,/,/,/,2.8,/,/
CCOc1ccc(C(=O)c2cc([N+](=O)[O-])ccc2N2CCOCC2)cc1,-3.5,73.9*,-0.3,6.5,6.6,1.6
CN(CC(=O)O/N=C(\N)c1ccc([N+](=O)[O-])cc1)S(=O)(=O)c1ccc2ccccc2c1,-4.4,58.9*,0.0,5.5,5.4,-0.7
S=c1[nH]nc(-c2ccccn2)n1N=Cc1ccccc1,/,/,/,1.9,/,/
Cn1cc(CN2CCCC(C(=O)Nc3cccc(-c4cc5ccccc5[nH]4)c3)C2)cn1 (stereo unspecified),-7.2,-5.9,1.2,/,3.7,0.0
Nc1ccccc1-n1nc2ccc3ccccc3c2n1,-1.0,6.2,0.4,/,-6.8,0.4
Cc1ccc(Cl)cc1N1CCN(C(=O)C2CCN(S(=O)(=O)c3cccnc3)CC2)CC1,-8.1,-3.1,7.5*,5.0,-3.3,-0.1
Cc1nn(-c2ccccc2)c(Cl)c1C=NNc1ccc(S(=O)(=O)Nc2ccccc2C(=O)O)cc1[N+](=O)[O-],/,/,/,23.2*,/,/
Cc1ccc(S(=O)(=O)CC(=O)Nc2nnc(C(C)C)s2)cc1,-1.2,58.4*,-0.2,1.6,-0.1,2.3
SMILES,bovine MsrA act,Vif inh,aDG glyco act,UCH37 inh,Glyco luc inh,MsrA inhibitor
Cc1cc(-c2ccc(C=Nn3cnnc3)o2)ccc1Cl,/,/,/,3.9,/,/
Oc1ccc(-c2nc(-c3ccc(O)c(O)c3)cs2)cc1,-2.4,64.4*,0.3,1.0,11.8,2.0
COc1ccc(S(=O)(=O)N(C(=O)c2ccco2)c2cc3sc(=O)oc3c3ccccc23)cc1,-10.4,-5.7,7.6*,3.5,5.0,1.6
Cc1ccc2cc3cc(C(=O)NCCN4CCOCC4)oc3nc2c1,-17.6,-3.6,0.3,-314.2,0.1,3.8
CCCCCCCNC(=O)C1(CC2CC(c3ccc(Cl)cc3)=NO2)CCN(C(=O)C2(C)CC2)CC1 (stereo unspecified),8.5*,-6.5,0.4,2.7,-2.7,/
C#CCOCCOCCOCCNc1nc(N2CCN(C(=O)CCCCCCCCCCNC(=O)[C@H](CCCCN)n3cc(CCO)nn3)CC2)nc(N2CCN(C(=O)CCCCCCCCCCNC(=O)[C@H](CCCN=C(N)N)n3cc(C[C@@H](C)CC)nn3)CC2)n1,5.0,72.3*,-0.4,10.3,-10.8,/
Cc1ccc2nc(C)c(C(=O)NN=Cc3cccs3)n2c1,/,/,/,9.8,/,/
Cc1cc(N2CCN(S(=O)(=O)c3ccc(Cl)c(Cl)c3)CC2)c2ccccc2n1,-6.6,85.8*,1.5,2.0,1.5,0.5
CC(C)Oc1ccc(CN2CCC2(C)C(=O)Nc2ccc(Cl)c(Cl)c2)cc1 (stereo unspecified),-0.9,58.0*,-0.1,/,-1.6,1.0
COc1ccc(C(C)=NNC(=O)CNC(=O)CCc2ccccc2)c(OC)c1,/,/,/,4.7,/,/
COc1cccc(C=NNC(=O)CN(C2=NS(=O)(=O)c3ccccc32)c2ccccc2)c1,/,/,/,-1.5,/,/
COc1ccc(C=NNc2ncnc3c2[nH]c2ccccc23)c(OC)c1OC,/,/,/,-19.1,/,/
COc1cc([N+](=O)[O-])ccc1-c1ccc(/C=N\n2cnnc2)o1,-1.5,177.2*,0.0,/,2.4,-0.8
Cc1ccc(OCCNC(=O)C(=O)NCc2ccco2)cc1,-4.7,6.7,-0.5,4.0,26.4*,-0.2
OCCCNc1c2ccccc2nc2ccccc12,-9.6,-18.4,0.5,-11.6,36.3*,1.1
Cc1ccc(-c2cc(C(=O)NCCCN3CCOCC3)no2)cc1,6.8,-4.7,0.1,-1.4,-3.8,1.0
CCOc1ccc(N(C(C)C(=O)NN=C(C)C(C)(C)C)S(C)(=O)=O)cc1 (stereo unspecified),/,/,/,2.7,/,/
CC[C@H](CO)Oc1cc(NCc2ccc(Cl)c(Cl)c2)c2ncn(C(C)C)c2c1,-1.5,7.4,0.2,1.2,-0.8,1.7
ON=Cc1ccc2ccccc2c1,/,/,/,-5.4,/,/
CCN1CCN(C(CNS(=O)(=O)c2ccc(C)cc2)c2cccnc2)CC1 (stereo unspecified),-8.4,53.2*,-0.2,2.1,0.7,-0.5
CCCN1CCc2c(sc(NC(=O)c3ccc(S(=O)(=O)N4CCN(C(=O)OCC)CC4)cc3)c2C(N)=O)C1,-5.6,i,12.4*,0.7,-3.3,1.6
CCOC(=O)/C(=C/c1c(C)n(C)c2ccc([N+](=O)[O-])cc12)C(C)=O,-11.8,4.1,-0.3,4.7,44.3*,2.6
O=C(NN=Cc1nn(-c2ccccc2)cc1-c1ccccc1)c1ccncc1,/,/,/,-43.3,/,/
COc1ccc(NC(=O)Cn2nnc(C(=O)Nc3ccccc3C)c2N)cc1,-2.4,53.4*,-0.2,0.3,-0.1,0.0
C=CCNC(=S)NNC(=O)C(CCC(C)C)CC(C)(C)O (stereo unspecified),0.4,/,4.1,31.2*,0.0,0.5
SMILES,bovine MsrA act,Vif inh,aDG glyco act,UCH37 inh,Glyco luc inh,MsrA inhibitor
Cc1[nH]c2ccccc2c1C=NNC(=O)c1cccc(F)c1,/,/,/,4.6,/,/
CC1C(=NO)CC(c2ccco2)NC1c1ccco1 (stereo unspecified),/,/,/,3.0,/,/
NC1(C(=O)O)CSSC1,-0.3,0.2,-0.3,/,73.3*,0.0
O=C(NC(=C(Cl)Cl)S(=O)(=O)c1ccc(Cl)cc1)c1ccccc1,-0.5,2.4,-0.1,2.2,58.7*,1.4
COc1cc(C=NN2CCCCC2)cc([N+](=O)[O-])c1O,/,/,/,11.2,/,/
O=C(c1cn(Cc2ccccc2)nc1-c1ccccc1)N1CCN(c2ccccn2)CC1,0.8,-0.5,-0.1,3.5,50.9*,0.0
COCC(=O)NN=C(C)CC(=O)Nc1ccccc1C(N)=O,/,/,/,-2.4,/,/
NC(=O)CC(NC(=O)Cc1ccc(Cl)cc1)c1ccc(NC2CC3CCC2C3)c([N+](=O)[O-])c1 (stereo unspecified),-5.4,-13.6,-0.4,0.6,37.1*,0.2

# Screens as filed in PubChem.
